Reference: ChEMBL document CHEMBL1132294, “Derivatives of the new ring system indolo[1,2-c]benzo[1,2,3]triazine with potent antitumor and antimicrobial activity” (J Med Chem, 1999)
Converted amounts (≈) assume the structure as drawn.

What was measured:
KB [1] = assay: Antiproliferative activity against drug-resistant tumor cell line KBCamp.; format: functional, cell-based; details: Homo sapiens
How it was run: (§1)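 Solid-tumour and KB lines: exponentially growing cells seeded at 5×10⁴ cells/mL, allowed to adhere 16 h, then serial drug dilutions added. Viability by MTT after 4 days. Growth expressed as % of untreated controls, 50% inhibitory concentration by linear regression. Untreated cells undergo at least three rounds of multiplication.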

KB [2] = assay: Antiproliferative activity against drug-resistant tumor cell line KBMDR.; format: functional, cell-based; details: Homo sapiens; how it was run: as §1
KB [3] = assay: Antiproliferative activity against drug-resistant tumor cell line KB7D.; format: functional, cell-based; details: Homo sapiens; how it was run: as §1
KB [4] = assay: Antiproliferative activity against drug-resistant tumor cell line KBwt.; format: functional, cell-based; details: Homo sapiens; how it was run: as §1
KB [5] = assay: Antiproliferative activity against drug-resistant tumor cell line KBV20C.; format: functional, cell-based; details: Homo sapiens; how it was run: as §1
5637 = assay: Antitumor activity was evaluated against human bladder carcinoma cell line 5637.; format: functional, cell-based; how it was run: as §1
ACHN = assay: Antitumor activity was evaluated against human renal adenocarcinoma cell line ACHN.; format: functional, cell-based; how it was run: as §1
Aspergillus fumigatus = assay: Antimycotic activity against Aspergillus fumigatus was evaluated as compound minimum inhibitory concentration at which no macroscopic signs of fungal growth were detected.; format: functional
CHO-K1 = assay: Antitumor activity was evaluated against Chinese hamster ovary carcinoma cell line CHO-K1.; format: functional, cell-based; details: Cricetulus griseus; how it was run: as §1
Candida albicans = assay: Antimycotic activity against Candida albicans was evaluated as minimum inhibitory concentration of compound at which no macroscopic signs of fungal growth were detected; format: functional
How it was run: (§2)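 Yeast inocula from 30 h Sabouraud dextrose broth cultures at 37 °C, diluted to 5×10³ cells/mL. Dermatophyte inocula from 5-day cultures, homogenized and diluted to 0.05 OD₅₉₀/mL. Inocula added to medium with serial dilutions, incubated at 37 °C, read visually at 2 days (yeast) or 3 days (dermatophytes). Mean of at least three experiments.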

Candida parapsilosis = assay: Antimycotic activity against Candida parapsilosis was evaluated as compound concentration at which no macroscopic signs of fungal growth were detected; format: functional; details: Lodderomyces parapsilosis; how it was run: as §2
Cryptococcus neoformans = assay: Antimycotic activity against Cryptococcus neoformans was evaluated. MIC was defined as compound concentration at which no macroscopic signs of fungal growth were detected.; format: functional; how it was run: as §2
IMR-32 = assay: Antitumor activity was evaluated against human neuroblastoma cell line IMR-32.; format: functional, cell-based; how it was run: as §1
L1210 = assay: Antitumor activity was evaluated against leukemia cell line L1210 (mouse leukemia).; format: functional, cell-based
How it was run: (§3)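 Exponentially growing leukemia/lymphoma cells resuspended at 1×10⁵ cells/mL in RPMI with serial drug dilutions. Viability by MTT after 4 days at 37 °C. Concentration giving 50% growth inhibition versus untreated controls found by linear regression. Mean of at least three experiments.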

MOLT-4 = assay: Antitumor activity was evaluated against leukemia cell line MOLT-4(human acute T lymphoblastic leukemia); format: functional, cell-based; how it was run: as §3
Lymphoblastoid cell = assay: Cytotoxicity was evaluated against lymphoblastoid cell line.; format: functional; details: Homo sapiens
MT4 = assay: Antitumor activity was evaluated against leukemia cell line MT-4(human CD4+ T cells expressing the TAT gene of HTLV-1).; format: functional, cell-based; how it was run: as §3
Homo sapiens [6] = species on record: Homo sapiens; assay: In vitro Antiproliferative activity against peripheral blood lymphocytes (PBL) after stimulating PBL with PHA and then resuspending in IL-2-containing medium in the presence of compound.; format: functional
How it was run: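 PBL from HIV-negative donors, isolated on Ficoll-Hypaque and rested overnight. Stimulated with PHA 2.5 μg/mL for 24 h, diluted to 1×10⁵ cells/mL in medium with PHA, IL-2 50 U/mL and compound. Viable cells counted after 6 days. Mean ±SD of three experiments.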

Homo sapiens [7] = species on record: Homo sapiens; assay: In vitro Antiproliferative activity against peripheral blood lymphocytes (PBL) by treating PBL with compound for 3 days, then stimulating with PHA and then resuspending in compound free medium.; format: functional; details: 72 h
How it was run: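 Resting donor PBL held at 1×10⁶ cells/mL and treated with compound for up to 3 days, then washed. Stimulated with PHA for 24 h, diluted to 1×10⁵ cells/mL in drug-free medium with PHA and IL-2. Viability read after 6 days at 37 °C. Mean ±SD of three experiments.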

Trichophyton benhamiae = assay: Antimycotic activity against Trichophyton mentagrophytes was evaluated. MIC was defined as compound concentration at which no macroscopic signs of fungal growth were detected.; format: functional, Arthroderma benhamiae; how it was run: as §2
WIL2-NS = assay: Antitumor activity was evaluated against lymphoma cell line Wil2-NS (human splenic B lymphoblastoid cells).; format: functional, cell-based; how it was run: as §3
CCRF-SB = assay: Antitumor activity was evaluated against leukemia cell line CCRF-SB(human acute B lymphoblastic leukemia).; format: functional, cell-based; how it was run: as §3
Candida tropicalis = assay: Antimycotic activity against Candida paratropicalis was evaluated. MIC was defined as compound concentration at which no macroscopic signs of fungal growth were detected.; format: functional; how it was run: as §2
HT-29 = assay: Antitumor activity was evaluated against human colon adenocarcinoma cell line HT-29.; format: functional, cell-based; how it was run: as §1
Mycobacterium = assay: Antibacterial activity was evaluated against MAC (Mycobacterium Avium Complex ); format: functional
How it was run: (§4)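 Mycobacterial suspension (turbidity of 1 McFarland standard, 10⁸ CFU/mL) added to Middlebrook 7H9 with 0.5% glycerol, 10% OADC and serial compound dilutions. Incubated at 37 °C, 1 day for M. smegmatis and M. fortuitum, 9 days for MAC. Viable mycobacteria counted by MTT. MIC given as mean of at least three separate experiments.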

[8] = tested on: Mycolicibacterium fortuitum; assay: Antibacterial activity was evaluated against Mycobacterium fortuitum.; format: functional; how it was run: as §4
[9] = tested on: Mycobacterium tuberculosis; assay: Antibacterial activity was evaluated against Mycobacterium tuberculosis (ATCC); format: functional
How it was run: (§5)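 Broth microdilution in Middlebrook 7H9 with 0.5% glycerol and 10% OADC, containing serial concentrations of compound (diluted in medium from a DMSO solution). Plates were incubated 9 days at 37 °C, and viable bacteria were read by MTT. MIC is the mean of at least three separate experiments.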

[10] = tested on: Mycolicibacterium smegmatis; assay: Antibacterial activity was evaluated against Mycobacterium smegmatis; format: functional; how it was run: as §4
Salmonella = assay: Antibacterial activity was evaluated against salmonella.; format: functional
How it was run: (§6)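 Recent clinical isolates grown in nutrient broth, pH 7.2, inoculum 10³ bacterial cells/tube, with serial compound dilutions. […] Mean of at least three separate experiments.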

Streptococcus = assay: Antibacterial activity was evaluated against streptococcus.; format: functional; how it was run: as §6
Staphylococcus = assay: Antibacterial activity was evaluated against staphylococcus; format: functional; how it was run: as §6
Shigella = assay: Antibacterial activity was evaluated against shigella.; format: functional; how it was run: as §6
[11] = tested on: Mycobacterium tuberculosis; assay: Antibacterial activity was evaluated against Mycobacterium tuberculosis (clinical isolate 1104); format: functional; how it was run: as §5

SMILES | IC50 (KB [1]) | IC50 (KB [2]) | IC50 (KB [3]) | IC50 (KB [4]) | IC50 (KB [5]) | MIC (Candida albicans) | MIC (Candida parapsilosis) | MIC (Cryptococcus neoformans) | MIC (Trichophyton benhamiae) | MIC (Candida tropicalis) | other results
CC[C@@]1(O)C(=O)OCc2c1cc1n(c2=O)Cc2cc3ccccc3nc2-1 [CAMPTOTHECIN] | 1040 nM | 70 nM | 35 nM | 40 nM | 30 nM |  |  |  |  |  | 
COc1cccc2c1C(=O)c1c(O)c3c(c(O)c1C2=O)C[C@@](O)(C(=O)CO)C[C@@H]3O[C@H]1C[C@H](N)[C@H](O)[C@H](C)O1 [DOXORUBICIN] |  |  |  |  |  | > 2.5 µM | > 2.5 µM | > 2.5 µM | > 2.5 µM | > 2.5 µM | IC50 5637: 20 nM; IC50 (ACHN): 400 nM; MIC (Aspergillus fumigatus): > 2.5 µM; IC50 (CHO-K1): 400 nM; IC50 (IMR-32): 10 nM; IC50 (L1210): 230 nM; IC50 (MOLT-4): 30 nM; CC50 (Lymphoblastoid cell): 60 nM; IC50 (MT4): 20 nM; CC50 (Homo sapiens [6]): 40 nM; CC50 (Homo sapiens [7]): 90 nM; IC50 (WIL2-NS): 20 nM; IC50 (CCRF-SB): 10 nM; IC50 (HT-29): 50 nM
COc1cc([C@@H]2c3cc4c(cc3[C@@H](O[C@@H]3O[C@@H]5CO[C@@H](C)O[C@H]5[C@H](O)[C@H]3O)[C@H]3COC(=O)[C@H]23)OCO4)cc(OC)c1O [ETOPOSIDE] | 1300 nM | 26200 nM | > 50000 nM | 1450 nM | > 50000 nM |  |  |  |  |  | 
Clc1ccc(COC(Cn2ccnc2)c2ccc(Cl)cc2Cl)c(Cl)c1 (stereo not drawn) [MICONAZOLE] |  |  |  |  |  | 7.5 µM (≈ 3.12 µg/mL) | 7.5 µM (≈ 3.12 µg/mL) | 0.9 µM (≈ 0.375 µg/mL) | 0.9 µM (≈ 0.375 µg/mL) | 0.9 µM (≈ 0.375 µg/mL) | 
CN[C@@H]1[C@H](O[C@H]2[C@H](O[C@H]3[C@H](O)[C@@H](O)[C@H](N=C(N)N)[C@@H](O)[C@@H]3N=C(N)N)O[C@@H](C)[C@]2(O)C=O)O[C@@H](CO)[C@H](O)[C@H]1O [STREPTOMYCIN] |  |  |  |  |  |  |  |  |  |  | MIC (Mycobacterium): 7.4 µM (≈ 4.3 µg/mL); MIC [8]: 4 µM (≈ 2.33 µg/mL); MIC [9]: 5.4 µM (≈ 3.14 µg/mL); MIC [10]: 5 µM (≈ 2.91 µg/mL); MIC (Salmonella): 8.6 µM (≈ 5 µg/mL); MIC (Streptococcus): 2.1 µM (≈ 1.22 µg/mL); MIC (Staphylococcus): 4.2 µM (≈ 2.44 µg/mL); MIC (Shigella): 2.1 µM (≈ 1.22 µg/mL); MIC [11]: 2.9 µM (≈ 1.69 µg/mL)
CC[C@]1(O)C[C@H]2CN(CCc3c([nH]c4ccccc34)[C@@](C(=O)OC)(c3cc4c(cc3OC)N(C=O)[C@H]3[C@@](O)(C(=O)OC)[C@H](OC(C)=O)[C@]5(CC)C=CCN6CC[C@]43[C@@H]65)C2)C1 [VINCRISTINE] | 5 nM | 350 nM | 35 nM | 1 nM | 50 nM |  |  |  |  |  | 
